Screening results: PubChem BioAssay, several laboratories
GPR7 antag: antagonists of human GPR7 (neuropeptides B/W receptor 1); P48145; GPR7-expressing cells, fluorescence antagonist assay; inhibition, % at 4.4 µM; 290,000 compounds, 1.1% hits; in the data active = inhibition above about 16%, passing the limit was not always enough;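 note: cells stimulated with the agonist NPW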
Target sequence (P48145 whole entry, looked up): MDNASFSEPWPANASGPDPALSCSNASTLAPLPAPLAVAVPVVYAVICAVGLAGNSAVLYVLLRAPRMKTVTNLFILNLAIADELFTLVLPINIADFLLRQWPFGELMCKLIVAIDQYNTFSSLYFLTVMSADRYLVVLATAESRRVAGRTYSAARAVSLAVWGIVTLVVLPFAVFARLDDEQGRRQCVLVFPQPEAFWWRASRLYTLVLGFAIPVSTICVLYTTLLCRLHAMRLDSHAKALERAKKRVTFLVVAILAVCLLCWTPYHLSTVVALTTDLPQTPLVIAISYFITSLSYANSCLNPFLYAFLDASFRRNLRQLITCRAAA
OX1R antag-1: antagonists of human orexin 1 receptor (OX1R); O43613; OX1R-expressing cells, FRET antagonist read-out; inhibition, % at 6.6 µM; 330,000 compounds, 1.8% hits; AID 485270; in the data active = inhibition mostly above about 38%, no sharp cut-off; inactive = mostly below about 40%
MPTP inh: permeability transition pore inhibition. isolated mouse mitochondria, Ca2+ swelling absorbance, 30 min. AID 602449. 360,000 compounds, 1.4% hits. inhibition, % at 10 µM;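 active = inhibition of 50% or more, scaled per plate between neutral and stimulator controls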
OX1R antag-2: human HCRTR1 antagonism | O43613 | CHO/OX1R cells, Fluo-8 calcium fluorescence, orexin A | inhibition, % at 5 µM | 330,000 compounds, 0.43% hits | AID 434989;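 active = inhibition above its plate's threshold, mean inhibition of all tested compounds on the plate plus 3 SD, cut at about 37% in these data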
CHO parental Ca: counter-screen: ATP calcium response change in parental CHO cells | parental CHO-K1, ATP-induced calcium, Fluo-8 fluorescence | inhibition, % at 5.6 µM | 330,000 compounds, 0.63% hits | AID 463079;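 active = inhibition above that plate's mean sample inhibition plus 3 SD, cut at about 26% in these data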
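Assay system – parental CHO cells · Reagent – ATP stimulus · Detection – intracellular calcium via Fluo-8 no-wash fluorescent dye · Evaluation – percent inhibition of ATP-evoked calcium rise, normalized to controls · Controls – ATP wells versus no-ATP DMSO wells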
Each line names hits and unclear results; the compound was inactive in the other large screens. Sampled rows, rich in hits. Any-hit rate of the full collection: about 3.8%.

O=C(Nc1cccc(-c2nc3ccccc3o2)c1)c1cccnc1	OX1R antag-1 65
CCCN1C(=O)c2ccc(C(=O)NC3=NCCS3)cc2C1=O	OX1R antag-1 45
COc1ccccc1C(=O)Nc1ccc2nc(SCC(=O)N(C)C)sc2c1	none
Cc1ccc(C)c(S(=O)(=O)N2CCCCC2CCNC(=O)C(=O)NC2CC2)c1 (stereo not given)	OX1R antag-1 35 (no result: GPR7 antag)
Cc1cc(C)c2c(=O)n(CC(=O)NCCCN3CCN(c4ccccc4F)CC3)sc2n1	CHO parental Ca 45 (no result: MPTP inh)
CCN(C[C@H]1N[C@@](CC)(C(=O)OC)[C@H]2C(=O)N(C)C(=O)[C@@H]12)S(=O)(=O)c1ccc(OC)cc1	none (no result: GPR7 antag)
N#CN(Cc1ccccc1)Cc1ccccc1	none
O=C(CSc1n[nH]c(-c2ccccc2)n1)c1ccc(O)c(O)c1	GPR7 antag 21
Cc1ccccc1-n1sc2cc(F)ccc2c1=O	CHO parental Ca 35
O=C(Nc1cccc2ncccc12)c1ccc(-c2ccc(Br)cc2)o1	none
CCCCc1ccc(NC(=O)Nc2cccnc2)cc1	none
CCCC(=O)N1CCN(c2ccc(NC(=O)c3cc4ccccc4o3)cc2Cl)CC1	OX1R antag-1 91, OX1R antag-2 60, CHO parental Ca 61
CCOCCCNC1=C(Cl)C(=O)c2ccccc2C1=O	OX1R antag-1 71.4
CNC(=S)NNC(=O)c1cccc(N(C)C)c1	none
NC(=O)COC(=O)c1ccc(Oc2ccccc2)cc1	none
Cc1ccc(C)c(S(=O)(=O)N2CCCC2CNC(=O)C(=O)NCCc2ccccc2)c1 (stereo not given)	OX1R antag-1 38 (no result: GPR7 antag)
CCSc1nnc2c(n1)[nH]c1c(C)cccc12	OX1R antag-1 40.2
COc1cccc(C(C(=O)NC2CCCCC2)N(C(=O)c2ccco2)c2ccccc2OC)c1 (stereo not given)	none
O=C(Nc1ccc(F)cc1F)C1CCN(c2ncnc3c2sc2cccc(F)c23)CC1	OX1R antag-1 46
O=C1C(NS(=O)(=O)c2cccs2)=C(N2CCN(Cc3ccccc3)CC2)C(=O)c2ccccc21	none
COc1cccc2c3c(c(C)nc12)CCN3c1ccccc1	OX1R antag-1 64
Cc1cccc(NC(=O)c2c(F)c(F)c(F)c(F)c2F)c1	none
O=C(O)C1CCCCN1S(=O)(=O)c1cccc2nsnc12 (stereo not given)	none
O=C(NC(=S)N1CCCCC1)c1csc([N+](=O)[O-])c1	OX1R antag-1 37
CCC(=O)Oc1cccc(C(=O)Nc2cccc(NC(=O)c3ccco3)c2)c1	none
Cc1ccnc(NC(=O)c2ccc([N+](=O)[O-])s2)c1	OX1R antag-1 70
O=C(Nc1cccc(C(F)(F)F)c1)NC1CCN(S(=O)(=O)c2ccc(F)cc2)CC1	CHO parental Ca 34
CCOC(=O)c1c(CSc2ccccc2)oc2ccc(O)cc12	CHO parental Ca 26
S=c1[nH]nc(-c2ccncc2)n1/N=C/C(Cl)=C\c1ccccc1	OX1R antag-1 42
C[C@H]1CN([C@@H](C)CO)C(=O)Cc2cc(NS(=O)(=O)c3cccs3)ccc2O[C@H]1CN(C)S(=O)(=O)c1cn(C)cn1	none (no result: GPR7 antag)
Cc1cc(C)cc(N(CC(=O)NC2CCCC2)C(=O)CCC(=O)Nc2cc(C)ccn2)c1	none
O=C(O)c1ccc2c(=O)[nH]c(CCl)nc2c1	none
COc1ccc(-c2cn3cc(Cl)ccc3n2)cc1OC	OX1R antag-1 45
COc1ccc(NC(=O)N(C)C[C@H]2Oc3ccc(NC(=O)c4ccncc4)cc3C(=O)N([C@H](C)CO)C[C@@H]2C)cc1	none (no result: GPR7 antag)
Cc1ccc(S(=O)(=O)/N=C2\C(=O)c3ccccc3C([O-])=C2n2cc[n+](CCC(C)C)c2)cc1	OX1R antag-1 44.4
CN(C)S(=O)(=O)n1cnc(C(CCO)c2ncn(S(=O)(=O)N(C)C)c2CCCO)c1 (stereo not given)	none (no result: GPR7 antag)
COc1cccc(NC(=O)CCN2C(=O)c3ccc([N+](=O)[O-])cc3C2=O)c1	OX1R antag-1 50
CN(C)c1ccc(C(=O)NCC(c2cccs2)N2CCOCC2)cc1 (stereo not given)	none (no result: GPR7 antag)
Cn1nnnc1SCc1csc(C2C(C#N)=C(N)OC3=C2C(=O)CCC3)c1 (stereo not given)	none
CCOC(=O)c1cnc(N2CCN(c3ccccc3)CC2)[nH]c1=O	none (no result: OX1R antag-1, OX1R antag-2, CHO parental Ca)
O=S(=O)(NCc1ccccc1)NCc1cccc(C(F)(F)F)c1	none
CCOc1ccc(CCNC(=O)C2CCCN2C(=O)OCc2ccccc2)cc1OCC (stereo not given)	none
C=CCSc1nc2c(N)ncnc2n1C1OC(CO)C(O)C1O (stereo not given)	none (no result: GPR7 antag, OX1R antag-1, OX1R antag-2, CHO parental Ca)
COc1ccc(/C=C/C(=O)Nc2ccc3c(c2)CCC3)cc1OC	OX1R antag-1 73
CC1(C)CC[C@]2(C(=O)O[C@@H]3OC(CO)[C@@H](O)[C@H](O)[C@H]3O)CC[C@]3(C)C(=CCC4[C@@]5(C)CC[C@H](O[C@@H]6OC(C(=O)O)[C@@H](O)[C@H](O)[C@H]6O)C(C)(C)C5CC[C@]43C)[C@@H]2C1 (stereo not given in full)	OX1R antag-2 88, CHO parental Ca 100 (no result: GPR7 antag)
COc1cc(/C=C/C(=O)OCC(=O)Nc2nnc(-c3ccccc3)o2)cc(OC)c1OC	OX1R antag-1 72 (no result: GPR7 antag)
CN(C)CCCN(C(=O)CCOc1ccccc1)c1nc2c(F)cccc2s1	none (no result: OX1R antag-1, OX1R antag-2, CHO parental Ca)
CCN(CC)C(=O)[C@H]1C[C@H](CC(=O)NCc2cccc(C(F)(F)F)c2)C(=O)N2CCc3c([nH]c4ccc(Cl)cc34)[C@]12C	none (no result: GPR7 antag)
CCN(Cc1ccccc1)C(=O)COc1ccccc1	none
Cc1nn(Cc2ccccc2)c(C)c1NC(=O)c1ccc([N+](=O)[O-])cc1[N+](=O)[O-]	OX1R antag-1 45
COCCCn1cc(CN2CC(N3CCN(CCN(C)C)CC3)CS2(=O)=O)nn1 (stereo not given)	none (no result: GPR7 antag, OX1R antag-1, OX1R antag-2, CHO parental Ca)
CC(=O)c1ccc(OCC(=O)Nc2ccccc2N2CCCC2)cc1	none
O=C(Nc1cc(F)ccc1F)C1CCCN1S(=O)(=O)c1cccc2nsnc12 (stereo not given)	OX1R antag-1 70
COCCN1C(=O)CSCC1(C)C(=O)NCc1ccccc1 (stereo not given)	none (no result: GPR7 antag, OX1R antag-1, OX1R antag-2, CHO parental Ca)
Cc1cccc(N2CCC(N3CCN(C4CCCCC4)C(CCO)C3)CC2)c1C (stereo not given)	none
Oc1cc(NCCN2CCOCC2)cc2cccnc12	OX1R antag-1 54 (no result: GPR7 antag)
CCOc1ccc(NC(=O)Cn2sc3nc(C)cc(C)c3c2=O)cc1	OX1R antag-2 52, CHO parental Ca 46
CCOC(=O)C1(C)CCN1C(=O)c1ccc(C(F)(F)F)cc1 (stereo not given)	none (no result: GPR7 antag, OX1R antag-1, OX1R antag-2, CHO parental Ca)
CCOC(=O)c1cnc(SCc2nc(N)nc(Nc3ccc(F)cc3)n2)nc1N	OX1R antag-1 61
COc1ccccc1CNS(=O)(=O)c1cc2c3c(c1)C(C)C(=O)N3CCC2 (stereo not given)	none
COc1ccc(C)cc1NC(=O)CCNS(=O)(=O)c1cccc2nonc12	OX1R antag-1 71
Cc1cccc(Nc2ncnc3nc[nH]c23)c1	GPR7 antag 19
O=C(Nc1cc2c(cc1[N+](=O)[O-])OCCO2)c1cccnc1	OX1R antag-1 50 (no result: GPR7 antag)
CC(OC(=O)c1ccc2c(c1)S(=O)(=O)c1ccccc1C2=O)C(N)=O (stereo not given)	OX1R antag-1 71
COc1cccc(/C=N/NC(=O)c2ccc3nc[nH]c3c2)c1O	none
Cc1nc2cc(-c3ccccc3)nn2c(C)c1CCC(=O)NC(C)c1ccc2c(c1)OCCO2 (stereo not given)	OX1R antag-1 52
